{
  "source": "paper PMC5783483",
  "about": "(Molecular Medicine Reports, 2017)",
  "type_in_all_cases": "in vivo, BALB/c/nu nude mice",
  "conditions_in_all_cases": "Taxol 5 mg/kg injection twice per week",
  "key": {"MX-1/T xenograft": {"tested_on": "MX-1/T xenograft", "assay": "Breast cancer MX-1/T xenograft model", "method_in_brief": "(§1)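 Six-week-old female BALB/c/nu nude mice (15–16 g) bearing MX-1 or MX-1/T xenografts, housed at 25°C on a 12-h light/dark cycle. Mice were randomized into four groups of five once mean tumor volume reached 100–250 mm3. Read-outs were relative tumor volume T/C and excised tumor weight, as mean ± SD.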"}, "MCF-7 xenograft": {"tested_on": "MCF-7 xenograft", "assay": "Breast cancer MCF-7 xenograft model", "method_in_brief": "(§2)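 Six-week-old female BALB/c/nu nude mice (16–22 g) bearing MCF-7 or MCF-7/T xenografts, housed at 25°C on a 12-h light/dark cycle. Mice were randomized into four groups of five at a mean tumor volume of 100–250 mm3. Read-outs were RTV T/C and excised tumor weight, as mean ± SD.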"}, "MCF-7/T xenograft": {"tested_on": "MCF-7/T xenograft", "assay": "Breast cancer MCF-7/T xenograft model", "method_in_brief": "as §2"}, "MX-1 xenograft": {"tested_on": "MX-1 xenograft", "assay": "Breast cancer MX-1 xenograft model", "method_in_brief": "as §1"}},
  "note": "Marks after values point to notes of the source that are not given here.",
  "data": [
    {"smiles": "CC(=O)O[C@H]1C(=O)[C@@]2(C)[C@H]([C@H](OC(=O)c3ccccc3)[C@]3(O)C[C@H](OC(=O)[C@H](O)[C@@H](NC(=O)c4ccccc4)c4ccccc4)C(C)=C1C3(C)C)[C@]1(OC(C)=O)CO[C@@H]1C[C@@H]2O", "note": "[Taxol]", "values": [
      {"measurement": "Body weight Final", "setting": "MX-1/T xenograft; 13 days", "value": "20.4 ± 0.9", "unit": "g"},
      {"measurement": "Relative tumor volume Treated/control ratio", "setting": "MX-1/T xenograft; 13 days", "value": 95.13, "unit": "%"},
      {"measurement": "Relative tumor volume x±SD", "setting": "MX-1/T xenograft; 13 days", "value": "22.71±11.09"},
      {"measurement": "Tumor volume Final", "setting": "MX-1/T xenograft; 13 days", "value": "2,183.1±1,091.0 mm3"},
      {"measurement": "Tumor weight x±SD", "setting": "MX-1/T xenograft; 13 days", "value": "1.58 ± 0.79", "unit": "g"},
      {"measurement": "Body weight Initial", "setting": "MX-1/T xenograft; before treatment", "value": "15.6 ± 0.6", "unit": "g"},
      {"measurement": "Tumor volume Initial", "setting": "MX-1/T xenograft; before treatment", "value": "95.7±17.1", "unit": "mm3"},
      {"measurement": "Body weight Final", "setting": "MCF-7 xenograft; 33 days", "value": "22.8 ± 2.3", "unit": "g"},
      {"measurement": "Relative tumor volume Treated/control ratio", "setting": "MCF-7 xenograft; 33 days", "value": 6.75, "unit": "%"},
      {"measurement": "Relative tumor volume x±SD", "setting": "MCF-7 xenograft; 33 days", "value": "0.34±0.22^a"},
      {"measurement": "Tumor volume Final", "setting": "MCF-7 xenograft; 33 days", "value": "68.3±32.5^a mm3"},
      {"measurement": "Tumor weight Inhibition", "setting": "MCF-7 xenograft; 33 days", "value": 96.36, "unit": "%"},
      {"measurement": "Tumor weight x±SD", "setting": "MCF-7 xenograft; 33 days", "value": "0.04±0.02^a g"},
      {"measurement": "Body weight Initial", "setting": "MCF-7 xenograft; before treatment", "value": "21.0 ± 1.6", "unit": "g"},
      {"measurement": "Tumor volume Initial", "setting": "MCF-7 xenograft; before treatment", "value": "227.4±74.6", "unit": "mm3"},
      {"measurement": "Body weight Final", "setting": "MCF-7/T xenograft; 33 days", "value": "17.5 ± 2.1", "unit": "g"},
      {"measurement": "Relative tumor volume x±SD", "setting": "MCF-7/T xenograft; 33 days", "value": "12.59±3.17"},
      {"measurement": "Tumor volume Final", "setting": "MCF-7/T xenograft; 33 days", "value": "1,871.0±981.5 mm3"},
      {"measurement": "Tumor weight x±SD", "setting": "MCF-7/T xenograft; 33 days", "value": "1.36 ± 0.48", "unit": "g"},
      {"measurement": "Body weight Initial", "setting": "MCF-7/T xenograft; before treatment", "value": "16.8 ± 1.9", "unit": "g"},
      {"measurement": "Tumor volume Initial", "setting": "MCF-7/T xenograft; before treatment", "value": "132.5±45.3", "unit": "mm3"},
      {"measurement": "Body weight Final", "setting": "MX-1 xenograft; 13 days", "value": "20.8 ± 2.2", "unit": "g"},
      {"measurement": "Relative tumor volume Treated/control ratio", "setting": "MX-1 xenograft; 13 days", "value": 55.56, "unit": "%"},
      {"measurement": "Relative tumor volume x±SD", "setting": "MX-1 xenograft; 13 days", "value": "12.27±2.33^b"},
      {"measurement": "Tumor volume Final", "setting": "MX-1 xenograft; 13 days", "value": "1,714.4±308.2^a mm3"},
      {"measurement": "Tumor weight Inhibition", "setting": "MX-1 xenograft; 13 days", "value": 41.56, "unit": "%"},
      {"measurement": "Tumor weight x±SD", "setting": "MX-1 xenograft; 13 days", "value": "0.94±0.20^a g"},
      {"measurement": "Body weight Initial", "setting": "MX-1 xenograft; before treatment", "value": "16.0 ± 0.7", "unit": "g"},
      {"measurement": "Tumor volume Initial", "setting": "MX-1 xenograft; before treatment", "value": "140.2±13.3", "unit": "mm3"}
    ]}
  ]
}
